Test results published in ChEMBL document CHEMBL1144839, “Cytotoxic bastadin 24 from the Australian sponge Ianthella quadrangulata” (J Nat Prod, 2008).
Values after ≈ are worked out from the molar mass of the structure shown.

Tests used:
HUVEC = experiment: Antiangiogenic activity in HUVEC cells assessed as inhibition of hEGF-induced tubular formation at 1 ug/mL after 24 hrs relative to control; assay type: functional, Homo sapiens; set-up: scale not given: the % may be the effect or the level left
[1] = Cytotoxicity against human 1619L cells after 4 days by modified propidium iodide monolayer assay; assay type: functional, cell-based; settings: 96 h
Summary of the method: (§1)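 Part of a 36-line human tumor cell panel. Proliferation inhibition was measured over a range of concentrations, and an IC50 was derived for each cell line from its concentration–response.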

[2] = Cytotoxicity against human 899L cells after 4 days by modified propidium iodide monolayer assay; assay type: functional, cell-based; settings: 96 h; summary of the method: as §1
OVCAR-3 = experiment: Cytotoxicity against human OVCAR-3 cells after 4 days by modified propidium iodide monolayer assay; assay type: functional, cell-based; settings: OVCAR-3, 96 h; summary of the method: as §1
[3] = Cytotoxicity against human 1657L cells after 4 days by modified propidium iodide monolayer assay; assay type: functional, cell-based; settings: 96 h; summary of the method: as §1
PANC-1 = experiment: Cytotoxicity against human PANC1 cells after 4 days by modified propidium iodide monolayer assay; assay type: functional, cell-based; settings: PANC-1, 96 h; summary of the method: as §1
CWR22R = experiment: Cytotoxicity against human 22RV1 cells after 4 days by modified propidium iodide monolayer assay; assay type: functional, cell-based; settings: 22Rv1, 96 h; summary of the method: as §1
DU-145 = experiment: Cytotoxicity against human DU145 cells after 4 days by modified propidium iodide monolayer assay; assay type: functional, cell-based; settings: DU-145, 96 h; summary of the method: as §1
LNCaP = experiment: Cytotoxicity against human LNCAP cells after 4 days by modified propidium iodide monolayer assay; assay type: functional, cell-based; settings: 96 h; summary of the method: as §1
[4] = Cytotoxicity against human PC3M cells after 4 days by modified propidium iodide monolayer assay; assay type: functional, cell-based; settings: PC-3M, 96 h; summary of the method: as §1
[5] = Cytotoxicity against human 1752L cells after 4 days by modified propidium iodide monolayer assay; assay type: functional, cell-based; settings: 96 h; summary of the method: as §1
[6] = Cytotoxicity against human 1781L cells after 4 days by modified propidium iodide monolayer assay; assay type: functional, cell-based; settings: 96 h; summary of the method: as §1
[7] = Cytotoxicity against human 393NL cells after 4 days by modified propidium iodide monolayer assay; assay type: functional, cell-based; settings: 96 h; summary of the method: as §1
[8] = Cytotoxicity against human 486L cells after 4 days by modified propidium iodide monolayer assay; assay type: functional, cell-based; settings: 96 h; summary of the method: as §1
[9] = Cytotoxicity against human 944L cells after 4 days by modified propidium iodide monolayer assay; assay type: functional, cell-based; settings: 96 h; summary of the method: as §1
[10] = Cytotoxicity against human 1138L cells after 4 days by modified propidium iodide monolayer assay; assay type: functional, cell-based; settings: 96 h; summary of the method: as §1
[11] = Cytotoxicity against human 1218L cells after 4 days by modified propidium iodide monolayer assay; assay type: functional, cell-based; settings: 96 h; summary of the method: as §1
T-24 = experiment: Cytotoxicity against human T24 cells after 4 days by modified propidium iodide monolayer assay; assay type: functional, cell-based; settings: T-24, 96 h; summary of the method: as §1
[12] = Cytotoxicity against human 498NL cells after 4 days by modified propidium iodide monolayer assay; assay type: functional, cell-based; settings: 96 h; summary of the method: as §1
SF-268 = experiment: Cytotoxicity against human SF268 cells after 4 days by modified propidium iodide monolayer assay; assay type: functional, cell-based; settings: SF-268, 96 h; summary of the method: as §1
HCT-116 = experiment: Cytotoxicity against human HCT116 cells after 4 days by modified propidium iodide monolayer assay; assay type: functional, cell-based; settings: HCT-116, 96 h; summary of the method: as §1
HT-29 = experiment: Cytotoxicity against human HT29 cells after 4 days by modified propidium iodide monolayer assay; assay type: functional, cell-based; settings: HT-29, 96 h; summary of the method: as §1
[13] = Cytotoxicity against human 251L cells after 4 days by modified propidium iodide monolayer assay; assay type: functional, cell-based; settings: 96 h; summary of the method: as §1
[14] = Cytotoxicity against human 536L cells after 4 days by modified propidium iodide monolayer assay; assay type: functional, cell-based; settings: 96 h; summary of the method: as §1
[15] = Cytotoxicity against human 1121L cells after 4 days by modified propidium iodide monolayer assay; assay type: functional, cell-based; settings: 96 h; summary of the method: as §1
[16] = Cytotoxicity against human 289L cells after 4 days by modified propidium iodide monolayer assay; assay type: functional, cell-based; settings: 96 h; summary of the method: as §1
[17] = Cytotoxicity against human 526L cells after 4 days by modified propidium iodide monolayer assay; assay type: functional, cell-based; settings: 96 h; summary of the method: as §1
[18] = Cytotoxicity against human 529L cells after 4 days by modified propidium iodide monolayer assay; assay type: functional, cell-based; settings: 96 h; summary of the method: as §1
[19] = Cytotoxicity against human 629L cells after 4 days by modified propidium iodide monolayer assay; assay type: functional, cell-based; settings: 96 h; summary of the method: as §1
NCI-H460 = experiment: Cytotoxicity against human H460 cells after 4 days by modified propidium iodide monolayer assay; assay type: functional, cell-based; settings: NCI-H460, 96 h; summary of the method: as §1
[20] = Cytotoxicity against human 401NL cells after 4 days by modified propidium iodide monolayer assay; assay type: functional, cell-based; settings: 96 h; summary of the method: as §1
MCF7 = experiment: Cytotoxicity against human MCF7 cells after 4 days by modified propidium iodide monolayer assay; assay type: functional, cell-based; settings: MCF7, 96 h; summary of the method: as §1
[21] = Cytotoxicity against human 276L cells after 4 days by modified propidium iodide monolayer assay; assay type: functional, cell-based; settings: 96 h; summary of the method: as §1
[22] = Cytotoxicity against human 394NL cells after 4 days by modified propidium iodide monolayer assay; assay type: functional, cell-based; settings: 96 h; summary of the method: as §1
[23] = Cytotoxicity against human 462NL cells after 4 days by modified propidium iodide monolayer assay; assay type: functional, cell-based; settings: 96 h; summary of the method: as §1
[24] = Cytotoxicity against human 514L cells after 4 days by modified propidium iodide monolayer assay; assay type: functional, cell-based; settings: 96 h; summary of the method: as §1
[25] = Cytotoxicity against human 520L cells after 4 days by modified propidium iodide monolayer assay; assay type: functional, cell-based; settings: 96 h; summary of the method: as §1

## O=C1N/C=C/c2ccc(c(Br)c2)Oc2cc(cc(Br)c2O)CCNC(=O)/C(=N/O)Cc2ccc(c(Br)c2)Oc2cc(cc(Br)c2O)C/C1=N\O [BASTADIN 7]
HUVEC
  Activity: 37.3%

## O=C1NCCc2cc(Br)c(c(Br)c2)Oc2cc(cc(Br)c2O)CCNC(=O)/C(=N/O)C(O)c2cc(Br)c(c(Br)c2)Oc2cc(cc(Br)c2O)C/C1=N\O (stereo not given) [BASTADIN 24]
[1]
  IC50: 2.77 µg/mL (≈ 2.49 µM)
  IC70: 4.73 µg/mL (≈ 4.25 µM)
  IC90: 8.07 µg/mL (≈ 7.24 µM)
[2]
  IC50: 3.79 µg/mL (≈ 3.4 µM)
  IC70: 5.95 µg/mL (≈ 5.34 µM)
  IC90: 9.35 µg/mL (≈ 8.39 µM)
OVCAR-3
  IC50: 3.66 µg/mL (≈ 3.29 µM)
  IC70: 5.72 µg/mL (≈ 5.13 µM)
  IC90: 8.94 µg/mL (≈ 8.02 µM)
[3]
  IC50: 2.18 µg/mL (≈ 1.96 µM)
  IC70: 4.58 µg/mL (≈ 4.11 µM)
  IC90: 9.64 µg/mL (≈ 8.65 µM)
PANC-1
  IC50: 4.23 µg/mL (≈ 3.8 µM)
  IC70: 6.31 µg/mL (≈ 5.66 µM)
  IC90: 9.41 µg/mL (≈ 8.45 µM)
CWR22R
  IC50: 0.46 µg/mL (≈ 0.413 µM)
  IC70: 0.96 µg/mL (≈ 0.862 µM)
  IC90: 5.75 µg/mL (≈ 5.16 µM)
DU-145
  IC50: 0.96 µg/mL (≈ 0.862 µM)
  IC70: 2.59 µg/mL (≈ 2.32 µM)
  IC90: 7.04 µg/mL (≈ 6.32 µM)
LNCaP
  IC50: 2.47 µg/mL (≈ 2.22 µM)
  IC70: 4.59 µg/mL (≈ 4.12 µM)
  IC90: 8.56 µg/mL (≈ 7.68 µM)
[4]
  IC50: 1.29 µg/mL (≈ 1.16 µM)
  IC70: 3.03 µg/mL (≈ 2.72 µM)
  IC90: 7.11 µg/mL (≈ 6.38 µM)
[5]
  IC50: 3.81 µg/mL (≈ 3.42 µM)
  IC70: 5.91 µg/mL (≈ 5.31 µM)
  IC90: 9.16 µg/mL (≈ 8.22 µM)
[6]
  IC50: 2.88 µg/mL (≈ 2.59 µM)
  IC70: 4.94 µg/mL (≈ 4.43 µM)
  IC90: 8.5 µg/mL (≈ 7.63 µM)
[7]
  IC50: 2.42 µg/mL (≈ 2.17 µM)
  IC70: 4.38 µg/mL (≈ 3.93 µM)
  IC90: 7.9 µg/mL (≈ 7.09 µM)
[8]
  IC50: 6.08 µg/mL (≈ 5.46 µM)
  IC70: 11.3 µg/mL (≈ 10.2 µM)
  IC90: 21.1 µg/mL (≈ 18.9 µM)
[9]
  IC50: 2.28 µg/mL (≈ 2.05 µM)
  IC70: 4.54 µg/mL (≈ 4.08 µM)
  IC90: 9.02 µg/mL (≈ 8.1 µM)
[10]
  IC50: 1.4 µg/mL (≈ 1.26 µM)
  IC70: 3.3 µg/mL (≈ 2.96 µM)
  IC90: 7.74 µg/mL (≈ 6.95 µM)
[11]
  IC50: 2.56 µg/mL (≈ 2.3 µM)
  IC70: 4.9 µg/mL (≈ 4.4 µM)
  IC90: 9.37 µg/mL (≈ 8.41 µM)
T-24
  IC50: 0.79 µg/mL (≈ 0.709 µM)
  IC70: 2.19 µg/mL (≈ 1.97 µM)
  IC90: 6.24 µg/mL (≈ 5.6 µM)
[12]
  IC50: 2.64 µg/mL (≈ 2.37 µM)
  IC70: 4.6 µg/mL (≈ 4.13 µM)
  IC90: 8.01 µg/mL (≈ 7.19 µM)
SF-268
  IC50: 0.38 µg/mL (≈ 0.341 µM)
  IC70: 0.61 µg/mL (≈ 0.548 µM)
  IC90: 0.96 µg/mL (≈ 0.862 µM)
HCT-116
  IC50: 3.87 µg/mL (≈ 3.47 µM)
  IC70: 5.71 µg/mL (≈ 5.13 µM)
  IC90: 8.4 µg/mL (≈ 7.54 µM)
HT-29
  IC50: 2 µg/mL (≈ 1.8 µM)
  IC70: 3.85 µg/mL (≈ 3.46 µM)
  IC90: 7.44 µg/mL (≈ 6.68 µM)
[13]
  IC50: 2.64 µg/mL (≈ 2.37 µM)
  IC70: 5.42 µg/mL (≈ 4.87 µM)
  IC90: 11.1 µg/mL (≈ 10 µM)
[14]
  IC50: 4.19 µg/mL (≈ 3.76 µM)
  IC70: 6.16 µg/mL (≈ 5.53 µM)
  IC90: 9.08 µg/mL (≈ 8.15 µM)
[15]
  IC50: 1.51 µg/mL (≈ 1.36 µM)
  IC70: 3.43 µg/mL (≈ 3.08 µM)
  IC90: 7.81 µg/mL (≈ 7.01 µM)
[16]
  IC50: 2.68 µg/mL (≈ 2.41 µM)
  IC70: 4.88 µg/mL (≈ 4.38 µM)
  IC90: 8.87 µg/mL (≈ 7.96 µM)
[17]
  IC50: 1.22 µg/mL (≈ 1.1 µM)
  IC70: 3.24 µg/mL (≈ 2.91 µM)
  IC90: 8.63 µg/mL (≈ 7.75 µM)
[18]
  IC50: 1.7 µg/mL (≈ 1.53 µM)
  IC70: 3.61 µg/mL (≈ 3.24 µM)
  IC90: 7.68 µg/mL (≈ 6.89 µM)
[19]
  IC50: 0.37 µg/mL (≈ 0.332 µM)
  IC70: 0.63 µg/mL (≈ 0.566 µM)
  IC90: 1.67 µg/mL (≈ 1.5 µM)
NCI-H460
  IC50: 4.31 µg/mL (≈ 3.87 µM)
  IC70: 6.08 µg/mL (≈ 5.46 µM)
  IC90: 8.57 µg/mL (≈ 7.69 µM)
[20]
  IC50: 0.55 µg/mL (≈ 0.494 µM)
  IC70: 0.87 µg/mL (≈ 0.781 µM)
  IC90: 8.58 µg/mL (≈ 7.7 µM)
MCF7
  IC50: 1.46 µg/mL (≈ 1.31 µM)
  IC70: 3.37 µg/mL (≈ 3.03 µM)
  IC90: 7.78 µg/mL (≈ 6.98 µM)
[21]
  IC50: 0.59 µg/mL (≈ 0.53 µM)
  IC70: 2.02 µg/mL (≈ 1.81 µM)
  IC90: 14.9 µg/mL (≈ 13.4 µM)
[22]
  IC50: 1.5 µg/mL (≈ 1.35 µM)
  IC70: 3.36 µg/mL (≈ 3.02 µM)
  IC90: 7.54 µg/mL (≈ 6.77 µM)
[23]
  IC50: 1.58 µg/mL (≈ 1.42 µM)
  IC70: 3.66 µg/mL (≈ 3.29 µM)
  IC90: 8.46 µg/mL (≈ 7.59 µM)
[24]
  IC50: 1.62 µg/mL (≈ 1.45 µM)
  IC70: 3.64 µg/mL (≈ 3.27 µM)
  IC90: 8.17 µg/mL (≈ 7.33 µM)
[25]
  IC50: 2.6 µg/mL (≈ 2.33 µM)
  IC70: 4.56 µg/mL (≈ 4.09 µM)
  IC90: 7.99 µg/mL (≈ 7.17 µM)

## O=C1NCCc2cc(Br)c(O)c(c2)Oc2c(Br)cc(cc2Br)[C@H](O)CNC(=O)/C(=N/O)Cc2cc(Br)c(O)c(c2)Oc2ccc(cc2Br)C/C1=N\O [BASTADIN 12]
HUVEC
  Activity: 27.6%
